Data on 14 molecules can be found in ChEMBL document CHEMBL1147844, “Acridone derivatives: design, synthesis, and inhibition of breast cancer resistance protein ABCG2” (Bioorg Med Chem, 2007).

Data set [1] addresses T1, Broad substrate specificity ATP-binding cassette transporter ABCG2 (Homo sapiens, UniProt Q9UNQ0).
T1 sequence (Q9UNQ0 whole entry): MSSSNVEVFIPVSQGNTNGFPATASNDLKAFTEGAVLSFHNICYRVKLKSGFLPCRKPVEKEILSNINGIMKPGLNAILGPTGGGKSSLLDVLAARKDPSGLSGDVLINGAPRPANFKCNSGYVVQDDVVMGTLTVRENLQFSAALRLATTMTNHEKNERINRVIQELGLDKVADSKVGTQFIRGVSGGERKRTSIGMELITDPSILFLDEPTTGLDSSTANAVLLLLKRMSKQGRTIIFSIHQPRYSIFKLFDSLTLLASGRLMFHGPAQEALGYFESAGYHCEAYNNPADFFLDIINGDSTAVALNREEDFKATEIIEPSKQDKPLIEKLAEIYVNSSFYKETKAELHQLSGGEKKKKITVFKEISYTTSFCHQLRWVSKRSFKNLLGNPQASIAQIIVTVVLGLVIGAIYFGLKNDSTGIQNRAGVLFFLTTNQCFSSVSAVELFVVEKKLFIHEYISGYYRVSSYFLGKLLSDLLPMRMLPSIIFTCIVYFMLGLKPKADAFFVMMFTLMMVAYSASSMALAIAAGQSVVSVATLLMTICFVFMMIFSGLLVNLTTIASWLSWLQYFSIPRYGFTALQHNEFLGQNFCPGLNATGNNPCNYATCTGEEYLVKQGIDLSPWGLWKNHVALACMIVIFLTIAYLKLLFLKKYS
Briefly: Inhibition of ABCG2 expressed in HEK293 cells assessed as mitoxantrone-mediated efflux by flow cytometry. In kind it is cell-based. A digest of the protocol:
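HEK-293 cells transfected with human wild-type (R482) ABCG2, or empty-vector control cells, loaded with 5 µmol/L mitoxantrone for 30 min at 37 °C with or without a range of inhibitor concentrations (DMSO, 0.5% final). Cells washed in PBS, then kept 1 h in substrate-free medium with the same inhibitor level. Intracellular fluorescence read by flow cytometry. 100% = control minus ABCG2-cell mean fluorescence without inhibitor. IC50 derived.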

Data set [2] deals with T1, Broad substrate specificity ATP-binding cassette transporter ABCG2. In words: Inhibition of ABCG2 expressed in HEK293 cells assessed as mitoxantrone-mediated efflux by flow cytometry relative to GF120918. Format: cell-based. More on the design: concentration or dose not given beside the values.

By IC50 is commonly meant the midpoint of a concentration-inhibition curve. For orientation: Inhibition means the change of the read-out against control, counted positive when it falls.

Structures are written as SMILES. Bounds are passed on as bounds.

For `COc1ccc(CCNC(=O)c2cccc3c(=O)c4ccccc4[nH]c23)cc1`, the 50% inhibitory concentration (IC50) in data set [1] came out at 0.35 µM. Besides, in data set [2], the Inhibition worked out at 71.3%. In the same order, the values of `COc1ccc(CCNC(=O)c2cccc3c(=O)c4ccccc4[nH]c23)cc1OC` are 0.45 µM and 90.2%. `COc1cc2c(cc1OC)CN(CCc1ccc(NC(=O)c3cccc4c(=O)c5cccc(OC)c5[nH]c34)cc1)CC2`: in data set [2], the Inhibition came out at 100%. For the molecule `COc1cc(C(F)(F)F)cc2[nH]c3ccccc3c(=O)c12`, the IC50 in data set [1] stood at 0.77 µM. Also, in data set [2], the Inhibition was found to be 81%. For `COc1cc(OC)c2c(=O)c3ccccc3[nH]c2c1`, in that order: 7.9 µM and 65%.

For the molecule `COc1ccc2[nH]c3ccccc3c(=O)c2c1OC`, the IC50 in data set [1] is above 20 µM.

Consider `COc1ccc2[nH]c3ccccc3c(=O)c2c1`, for which the 50% inhibitory concentration (IC50) in data set [1] came out at 4.8 µM. Also, in data set [2], the Inhibition is given as 66%.

As for `COc1ccc(CCNC(=O)c2cccc3c(=O)c4ccc(OC)cc4[nH]c23)cc1`, in data set [1], the concentration for half-maximal inhibition (IC50) stood at 0.56 µM. The Inhibition in data set [2] stood at 112.3%. For `COc1ccc2c(=O)c3cccc(C(=O)NCCc4ccc(OC)c(OC)c4)c3[nH]c2c1`, in that order: 1.38 µM and 94.9%. As for `O=c1c2ccccc2[nH]c2cc(C(F)(F)F)cc(O)c12`, in data set [1], the half-maximal inhibitory concentration (IC50) is above 20 µM. With `O=c1c2ccccc2[nH]c2cccc(O)c12`, the IC50 in data set [1] was above 20 µM. Still for that read-out and setting: to `COc1cc(O)c2c(=O)c3ccccc3[nH]c2c1` belongs above 20 µM.

As to `COc1cccc2[nH]c3ccccc3c(=O)c12`, the IC50 in data set [1] came to 6.3 µM. Besides, the Inhibition in data set [2] is 74%. Regarding `O=c1c2ccccc2[nH]c2ccc(O)cc12`, the 50% inhibitory concentration (IC50) in data set [1] is above 20 µM.
